Data reported in PubChem BioAssay AID540295 (The Scripps Research Institute Molecular Screening Center, 2011).
About 1,700 (0.47%) of roughly 360,000 compounds were called active.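 The calls were made as follows: active = inhibition above its plate's cutoff, the mean of tested wells on that plate plus 3 SD (cut at about 29% in these data); inactive = the rest.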 Many of the other results were omitted from the sample, so actives are more common in it than they were.

molecular target: Melanocortin receptor 4 (Homo sapiens) (UniProt P32245); test: blockers of MC4R Gs-cAMP response – cell-based, TR-FRET, antagonist arm of biased-ligand search, primary screen (AID 540295); conditions: MC4R-expressing cells, MTII-stimulated cAMP, LANCE TR-FRET; at 6.5 µM; stronger effect = higher value;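 also: 0% = Melanotan II alone and 100% = Melanotan II plus saturating MCL0020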
Method in brief: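 system = U2OS cells with stable human MC4R expression | also added = Melanotan II challenge after compound preincubation | dosing = one concentration, 6.5 µM nominal | incubation = compound 30 min, challenge 1 h, detection 1 h | measured by = TR-FRET with Eu-cAMP and labeled anti-cAMP, 671 nm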

Sequence of Melanocortin receptor 4 (Homo sapiens) (P32245 whole entry, looked up): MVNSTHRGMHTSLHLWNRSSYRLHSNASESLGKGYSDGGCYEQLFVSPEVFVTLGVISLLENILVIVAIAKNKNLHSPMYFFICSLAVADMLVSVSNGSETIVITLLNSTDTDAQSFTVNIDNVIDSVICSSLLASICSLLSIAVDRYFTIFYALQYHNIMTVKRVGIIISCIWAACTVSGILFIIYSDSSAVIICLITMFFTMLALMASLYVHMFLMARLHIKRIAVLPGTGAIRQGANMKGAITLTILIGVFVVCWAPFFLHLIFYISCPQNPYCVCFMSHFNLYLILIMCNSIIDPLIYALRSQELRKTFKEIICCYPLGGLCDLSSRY

Structure (SMILES) | inhibition
Cc1ccc(C(C(=O)NCC2CCCO2)N(C(=O)c2snc(C(N)=O)c2N)c2ccc(C(C)C)cc2)o1 (centres undefined) | 29.1% (active)
Cc1c(CNCCc2ccccc2)c(C(=O)O)c(C)n1-c1ccccc1 | 11.5% (inactive)
COc1ccc(-n2nc(C(=O)Nc3cc(OC)c(OC)c(OC)c3)c3ccccc3c2=O)c(OC)c1 | 31.6% (active)
COc1cc(OC)cc(-c2sc3ccc(OC)cc3c2-c2ccc3cc[nH]c3c2)c1 | 13% (inactive)
COc1ccc(-c2ccc(CCC(=O)O)n2NC(=O)c2ccc(C(C)(C)C)cc2)cc1 | 11.2% (inactive)
Cc1cc(-n2cnc(-c3cn(C)nc3C)n2)no1 | 3.28% (inactive)
CC1=NN(C(C)C)C(=O)C1 | 6.17% (inactive)
O=C(CCc1nnc(Cc2ccc3c(c2)OCO3)o1)NCCc1ccccc1Cl | 2.77% (inactive)
S=C(NC1CCCCC1)NN1CCOCC1 | 7.17% (inactive)
CCNC(=O)CCc1nc(-c2ccc(C(C)(C)C)cc2)no1 | 9.83% (inactive)
CCOC(=O)CSc1nc(N2CCOCC2)c2c(c1C#N)CC(C(C)C)OC2 (centres undefined) | 28.7% (active)
C=C(C)Cn1c(N2CCCC2)nc2c1c(=O)[nH]c(=O)n2C | -7.2% (inactive)
COc1ccc(N2C(=O)C3C(C2=O)C(C(=O)c2ccccc2)N2CCCC32)cc1 (centres undefined) | 30.8% (active)
CCN(C(=O)CSc1ncnc2sccc12)c1c(N)n(Cc2ccccc2)c(=O)[nH]c1=O | -1.83% (inactive)
O=C(Nc1ccccc1Cl)/C(Cl)=C(\Cl)S(=O)c1ccccc1 (centres undefined) | 34.9% (active)
CC(OC(=O)C1CC(=O)N(Cc2ccccc2)C1)C(=O)Nc1ccccc1[N+](=O)[O-] (centres undefined) | -5.04% (inactive)
COc1cccc(CSc2nc3nc(C)cc(C)n3n2)c1 | -3.34% (inactive)
NCCCNC(=S)NCCCN(Cc1ccc(Cl)cc1)c1ccc(Br)cn1 | 3.71% (inactive)
COc1cc([N+](=O)[O-])ccc1NC(=O)COC(=O)CCOc1ccc(C)cc1 | 7.73% (inactive)
Cc1nc(N2CCN(c3ccccn3)CC2)c2c(C)c(C(=O)Nc3ccc(F)c(Cl)c3)sc2n1 | 5.05% (inactive)
Cc1ccc(S(=O)(=O)N2CCCC2C(=O)NCc2ccco2)cc1 (centres undefined) | -0.46% (inactive)
O=NN(CCCl)C(=O)NCCc1cccc[n+]1[O-] | 7.72% (inactive)
COc1ccc2sc(-c3ccc(S(C)(=O)=O)cc3)c(-c3ccc(C(N)=O)cc3)c2c1 | 35.3% (active)

Structure (SMILES) | inhibition
CCOc1ccc(-c2nc(N)ncc2-c2ccccc2OC)c(O)c1 | -2.31% (inactive)
O=C(c1ccccc1)N1CCN(c2cc(-c3ccccc3)nc3cc(-c4cccc(Cl)c4)nn23)CC1 | 1.52% (inactive)
Cc1ccccc1N1CCN(C2CCCN(C(=O)c3cn4c(C)cccc4n3)C2)CC1 (centres undefined) | -0.92% (inactive)
O=C(CN1CCCSc2ccccc21)N1CCN(S(=O)(=O)c2ccccc2)CC1 | 5.29% (inactive)
O=C(NCCc1c[nH]c2ccccc12)c1cccc(Br)c1 | 31.5% (active)
COc1ccc(C(C[N+](=O)[O-])n2nc(C)cc2C)cc1 (centres undefined) | 46.6% (active)
CN(CC(=O)NCC(c1ccccc1)N1CCCC1)S(=O)(=O)c1ccc(Cl)cc1 (centres undefined) | -2.78% (inactive)
COc1cccc(OCC(=O)NCCS(=O)(=O)N2CCN(c3ccccc3)CC2)c1 | 1.47% (inactive)
CN(CC(=O)NNC(=O)CNC(=O)c1ccccc1Cl)S(=O)(=O)c1ccc(Cl)cc1 | 2.86% (inactive)
COc1ccc(CSc2nc(N3CCOCC3)c3c(c2C#N)CC(C)(C)OC3)cc1 | 19% (inactive)
O=C1C=CC(=O)N1c1ccc(N2CCCCC2)cc1 | 43.8% (active)
O=C1c2ccccc2C(=O)N1CCc1nn[nH]n1 | 14.6% (inactive)
CSc1ncnc2c1ncn2CCCNCC(C)c1ccccc1 (centres undefined) | 0.11% (inactive)
CCOc1ccc(OCC(=O)Nc2c3c(nn2C(C)(C)C)CS(=O)(=O)C3)cc1 | 1.77% (inactive)
Cn1ccs/c1=N\S(=O)(=O)c1ccc(C(C)(C)C)cc1 | 8.67% (inactive)
Cc1ccc(N(C(=O)c2snc(C(N)=O)c2N)C(C(=O)NCC2CCCO2)c2c[nH]c3ccccc23)cc1 (centres undefined) | 21.4% (inactive)
C#Cc1cc(N2CCN(C(=O)c3ccoc3)CC2)n2nc(-c3cccc(Cl)c3)cc2n1 | 32.1% (active)
Cc1cccc(C(=O)N2CCCC(Nc3ccc(C(C)C)cc3)C2)n1 (centres undefined) | -4.44% (inactive)
C=CCn1c(=S)[nH]c2scc(-c3ccco3)c2c1=O | 29.6% (active)
CCN(CC)S(=O)(=O)c1ccc(Cl)c(C(=O)NCCN2CCOCC2)c1 | -2.31% (inactive)
O=C(N/N=C\c1ccc(-c2ccc(Cl)c(Cl)c2)o1)C(=O)N1CCCC1 | 4.11% (inactive)
Cc1ccc(NC(=O)Cn2c(=O)n(CCC(=O)NC3CCN(Cc4ccccc4)CC3)c(=O)c3ccccc32)cc1 | 8.52% (inactive)
CCN1CCN(C(=O)CN(C)S(=O)(=O)c2ccc(OC)cc2)CC1 | 9.54% (inactive)

Structure (SMILES) | inhibition
Cn1c(SCc2c(F)cccc2Cl)nnc1-c1cnccn1 | -3.89% (inactive)
COC(=O)c1c(NC(=O)CCN2CCOCC2)sc2c1CCCC2 | -12.7% (inactive)
Cc1cc(=O)oc2c3c(cc(OCC(=O)NCc4ccccn4)c12)OC(C)(C)CC3 | -0.73% (inactive)
CC(=O)CSc1nc(CCc2ccccc2)c(C#N)c(=O)[nH]1 | 7.06% (inactive)
NC1=NC(=O)C(Cc2cccc(Cl)c2)S1 (centres undefined) | 6.88% (inactive)
Cc1ccc(C)c(NS(=O)(=O)c2ccc(OCC(=O)NCc3cccnc3)cc2)c1 | -2.79% (inactive)
COc1ccc(-c2n[nH]c(C)c2-c2ccccc2OC)c(O)c1 | 29.1% (active)
Cc1ccc(S(=O)(=O)Nc2nc(C)cc(-n3nc(C)cc3C)n2)cc1 | 14.3% (inactive)
COc1ccccc1-c1n[nH]c2c1[C@H](C)CC[C@H]2C(C)C | 10% (inactive)
O=C(CCNC(=O)c1ccc([N+](=O)[O-])cc1)Nc1ccccc1N1CCOCC1 | 17.3% (inactive)
CCCCOC(=O)CNc1nnc(SCC(=O)OCC)[nH]c1=O | 60.6% (active)
CN(C)/C=C(/C(=O)c1ccc(F)cc1)S(=O)(=O)c1ccc(F)cc1 | -0.11% (inactive)
O=C(CSc1nc(Nc2ccccc2)nc(N2CCOCC2)n1)Nc1cc(Cl)ccc1O | -4.1% (inactive)
CN(C)/C(CN1CCCCC1)=C1\N=C(c2ccccc2)OC1=O | 7.27% (inactive)
COc1ccc(N2C(=O)CC(N3CCC(C(N)=O)CC3)C2=O)cc1 (centres undefined) | 5.05% (inactive)
COC(=O)c1ccc(Sc2ccc(F)cc2)c(N)c1 | -11.2% (inactive)
O=c1c2cc(Br)ccc2nc(-c2cccc(Cl)c2)n1O | 2.37% (inactive)
O=C1NC[C@@H](c2ccccc2)OC(=O)[C@H](Cc2ccc(F)cc2)CC/C=C/C[C@H]1CC(=O)N(CCO)Cc1ccccc1 | 7.53% (inactive)
O=C1CCC(=O)N(c2ccccc2)N1 | 22.5% (inactive)
CCOc1ccc(Nc2nc(Cl)nc(N3CCN(c4ccc(OC)cc4)CC3)n2)cc1 | 29.1% (active)
Cc1ccc(C)c(S(=O)(=O)N2CCCOC2CNC(=O)C(=O)NC2CCCCC2)c1 (centres undefined) | 4.1% (inactive)
O=C(Nc1ccccc1F)c1cc(S(=O)(=O)N2CCCCC2)cs1 | 3.77% (inactive)
CC1(C(=O)N/N=C/c2cc3c(cc2Br)OCO3)CC1(Br)Br (centres undefined) | 19.5% (inactive)

Structure (SMILES) | inhibition
COc1ccc(Sc2ccc(NC(=O)c3cccc(Cl)c3)cc2C#N)cc1 | 5.3% (inactive)
Cc1ccc(C)c(NC2=NCC(=O)N2c2ccc3c(c2)OCCO3)c1 | -2.27% (inactive)
CN(CC(=O)NCCc1ccccn1)S(=O)(=O)c1ccc(Cl)cc1 | 30.3% (active)
COc1ccc(Cl)cc1NC(=O)NCC1CCN(Cc2ccccc2F)CC1 | 3.98% (inactive)
CCCc1cc(=O)[nH]c(SCC(=O)Nc2ccc(C(=O)Nc3ccccc3OC)cc2)n1 | 10.3% (inactive)
COc1ccc(C(=O)OCC(=O)NCC2CCCO2)cc1[N+](=O)[O-] (centres undefined) | 1.35% (inactive)
Cc1cccc(-n2ncc(Cl)c(Cl)c2=O)c1 | 27.8% (inactive)
Cc1ccc(C)c(S(=O)(=O)N2CCN(CC(=O)Nc3ccc([N+](=O)[O-])cc3)CC2)c1 | 34.2% (active)
Cc1ccc(Sc2cc(C(=O)c3ccccc3C(=O)O)ccc2[N+](=O)[O-])cc1 | -7.09% (inactive)
Cc1ccc2c(cnn2C(=O)CCC(=O)NC2CCCC2)c1 | -3.58% (inactive)
COc1ccc(Nc2ncc(F)c(N3CCOCC3)n2)cc1 | -0.86% (inactive)
O=C(Cc1ccccc1)Nc1c(C(=O)N2CCCCCC2)cnn1-c1ccccc1 | 1.13% (inactive)
CNC(=O)C[C@H]1C(=O)N(c2ccc(OC)cc2)C[C@@H]1Cc1ccccc1 | -3.72% (inactive)
Cc1nnc(SCC(=O)N2CCOCC2)[nH]c1=O | 2.07% (inactive)
COc1cc(NC(=O)c2cc(-c3ccc(F)cc3OC(C)C)n[nH]2)cc(OC)c1OC | 19.5% (inactive)
N#C/C=C1\Sc2ccccc2C(=O)N1CC(=O)N1CCN(S(=O)(=O)c2ccccc2)CC1 | 33.4% (active)
CCOc1ccc(N(C(=O)c2snc(C(N)=O)c2N)C(C(=O)NCC2CCCO2)c2c[nH]c3ccccc23)cc1 (centres undefined) | 12.3% (inactive)
COC(=O)c1c(C)[nH]c(C)c1-c1ccc([N+](=O)[O-])cc1 | -0.44% (inactive)
CCC(=O)Nc1ccc(S(=O)(=O)NCC2CCCO2)cc1 (centres undefined) | 6.76% (inactive)
CCCc1nc2oc3c(OCC)ncnc3c2c2c1COC(C)(C)C2 | 2.51% (inactive)
